S1P4 antagonist: antagonists of human S1P4 receptor. O95977. S1P4-expressing cells, antagonist mode, reporter read-out. inhibition, % at 4.98 µM. hit rate 0.26% among 220,000; in the data active = inhibition above about 29%;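 note: 0% = wells stimulated with agonist and 100% = vehicle wells without agonist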
MDM2 E3 inh: blocks human Mdm2 ubiquitin ligase activity | Q00987 | cell-based MDM2 ubiquitination luciferase reporter, 2 h; 0 = plate control, 100 = twice control, blank-subtracted | signal enhancement, % at 5 µM | hit rate 0.11% among 210,000;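 active = signal enhancement of 30% or more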;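 note: luminescence tracks abundance of the self-degrading MDM2-luciferase fusion protein; higher signal means inhibition of MDM2 E3 ligase activity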
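Test system: mammalian cells stably expressing self-ubiquitinating, self-degrading MDM2 E3–luciferase fusion; Amount: 2000 cells in each well; Medium: DMEM; Schedule: 4 h settle plus 2 h compound, 37 °C; Technique: SteadyLite luciferase luminescence after 15 min room-temperature reagent incubation; Benchmarks: plate control and blank wells.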
S1P3 antag-1: antagonists of human S1P3 receptor; hit rate 0.27% among 170,000; CHO S1P3 NFAT-BLA reporter, FRET fluorescence, antagonist mode; AID 485; inhibition, % at 4.98 µM; Q99500;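 active = inhibition above the plate cutoff, the mean inhibition of test wells on that plate plus 3 SD, cut at about 28% in these data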;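 note: cells challenged with S1P at its EC80 of 0.8 µM; blue over green emission ratio from cleaved BLA substrate after 4 h stimulation; 0% = S1P-stimulated wells and 100% = unstimulated DMSO-only wells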
Target sequence (Q99500 whole entry, looked up): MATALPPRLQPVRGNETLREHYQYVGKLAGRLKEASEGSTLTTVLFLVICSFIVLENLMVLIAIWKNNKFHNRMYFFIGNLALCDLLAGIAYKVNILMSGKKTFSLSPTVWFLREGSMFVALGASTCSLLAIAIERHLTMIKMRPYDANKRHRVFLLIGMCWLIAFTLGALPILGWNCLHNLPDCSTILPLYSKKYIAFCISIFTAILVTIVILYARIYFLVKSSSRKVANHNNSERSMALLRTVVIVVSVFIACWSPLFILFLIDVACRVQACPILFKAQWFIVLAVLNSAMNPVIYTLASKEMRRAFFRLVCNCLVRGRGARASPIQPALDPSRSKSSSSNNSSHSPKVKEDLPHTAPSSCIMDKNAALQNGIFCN
S1P4 ag: agonists of human S1P4 receptor; activation, % at 4.98 µM; S1P4-expressing cell line, agonist reporter assay; O95977; hit rate 0.35% among 220,000; in the data active = activation above about 11%;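 note: 0% = DMSO vehicle and 100% = reference agonist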
L major viab: reduces viability of Leishmania major promastigotes. hit rate 9% among 200,000. inhibition, % at 10 µM. resazurin fluorescence viability; in the data active = inhibition above about 50%;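 note: promastigotes grown with compound for 44 hours at 28 °C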
S1P3 antag-2: confirmation of human S1P3 receptor antagonists; shares compounds with S1P3 antag-1; CHO S1P3 NFAT-BLA reporter, FRET, antagonist mode; inhibition, % at 4.98 µM; hit rate 30% among 240; AID 1429;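 active = inhibition above the hit threshold that was computed for the earlier primary screen, cut at about 30% in these data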;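 note: 0% = S1P-stimulated wells and 100% = unstimulated DMSO-only wells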
* marks the source's active call; other numbers are inactive results; . = not tested or not shown. Many of the other results were omitted from the sample, so hits are more common in it than they were.

SMILES	S1P4 antagonist	MDM2 E3 inh	S1P3 antag-1	S1P4 ag	L major viab	S1P3 antag-2
O=C(Nc1ccc2ccccc2c1)C(c1ccccc1)C1CCCC1 (configuration not stated)	1.4	-11.3	55.3*	0.3	30.2	65.8*
O=C(N/N=C/c1ccc(-c2ccc([N+](=O)[O-])cc2)o1)[C@H]1C[C@@H]1c1ccccc1	0.1	.	44.9*	0.4	.	63.2*
Cc1cccc(Nc2sc(C(=O)c3cc4cc(Cl)ccc4o3)c(N)c2C#N)c1	-0.8	-26.7	28.2*	0.1	.	1.9
CC(C)N(CC#CCC(O)(c1ccccc1)C1CCCC1)CCO (configuration not stated)	-12.7	5.3	-14.5	1.0	28.5	.
CCOc1cc(/C=N/NC(N)=O)cc(Br)c1OCC(=O)Nc1ccccc1C	6.3	-4.5	.	-0.6	0.3	.
CCOC(=O)N1CCC(N(CCN(C)C)C(=S)Nc2cc(Cl)cc(Cl)c2)CC1	1.6	-8.1	29.0*	0.6	1.2	9.4
COc1ccccc1OCCOCCOc1c(C)cc(C)cc1Br	-8.7	-3.0	-0.6	1.4	27.1	.
CN(C)CC#CCC(O)(c1ccccc1)c1ccccc1	-9.3	-3.7	-5.0	2.2	.	.
O=C(Nc1ccc(Br)cc1)C(c1ccccc1)c1ccccc1	1.1	-1.6	57.0*	-1.0	-2.4	68.6*
Cc1nc(N/N=C/c2ccccn2)sc1C	-6.9	-86.0	-2.6	2.1	3.5	.
O=C(c1ccccc1F)N1CCN(c2ccccc2)CC1	10.9	-11.2	-16.9	1.5	-1.7	.
Cc1[nH]nc2c1C(c1ccccc1)C1=C(CC(C)(C)CC1=O)N2 (configuration not stated)	-27.9	-15.4	-25.2	-4.7	28.7	.
COc1ccc(OC)c(Nc2ccc(Nc3cc(OC)ccc3OC)nn2)c1	-0.8	-10.9	30.8*	0.4	34.6	13.4
Cc1ccc(S(=O)(=O)NCCc2nnc3ccc(SCC(=O)Nc4nc5ccccc5s4)nn23)cc1	-9.1	-18.1	28.2*	-0.6	3.7	-5.2
O=C(COc1ccc(Br)cc1CO)Nc1ccc(F)cc1	1.9	-0.4	19.2	1.1	0.7	.
CN(C)/C=C/C(=C\C(=O)C(F)(F)F)Nc1ccc(C(F)(F)F)cc1	-12.9	4.3	45.3*	1.0	-7.9	-5.6
C1=C(CCNc2ncnc3c2[nH]c2ccccc23)CCCC1	-14.3	-42.1	40.9*	3.5	97.8*	27.9
OCCNCCCOc1cc(Cl)ccc1Cl	2.5	-10.7	36.4*	1.9	9.6	-8.8
O=C(O)c1ccc(-c2ccc(/C=N/Nc3ccc([N+](=O)[O-])cc3)o2)cc1	6.4	-5.4	29.4*	3.0	.	-0.8
O=C(CSc1ccc(-c2ccco2)nn1)NC1CCCCC1	-9.4	8.7	-7.6	0.9	4.2	.
CC(c1ccccc1)n1c(-c2cccs2)nc2c(c(=O)c3ccccc3n2C)c1=O (configuration not stated)	-1.7	.	-3.2	1.4	.	.
c1ccc2c(c1)OCC(CNc1ncnc3sccc13)O2 (configuration not stated)	-13.8	-38.8	43.3*	-0.7	38.8	26.5
CCCCNc1cnn(-c2ccccc2)c(=O)c1Cl	-5.8	-24.9	-3.1	0.7	48.7	.
COc1ccc(NS(=O)(=O)c2cccc(NC(=O)c3ccc(Cl)nc3)c2)cc1	12.0	-23.1	33.2*	-0.8	61.0*	11.4
CCc1ccc(NC(=O)C(CC)c2ccccc2)cc1 (configuration not stated)	-10.3	-6.8	29.2*	-1.0	-5.0	21.7
SMILES	S1P4 antagonist	MDM2 E3 inh	S1P3 antag-1	S1P4 ag	L major viab	S1P3 antag-2
N#Cc1c(NC(=O)/C=C/c2ccco2)sc2c1CCCC2	2.3	-2.6	29.3*	1.9	-7.5	28.7*
CC(=O)Nc1ccc(CN2CCCC(C(=O)c3cccc(C(F)(F)F)c3)C2)cc1 (configuration not stated)	-3.2	-11.7	-14.2	-0.5	23.4	.
COc1ccc(OC)c(-c2csc(NC(=O)c3ccc4c(c3)OCO4)n2)c1	-12.3	-0.6	-1.5	3.3	-6.3	.
CC(=O)c1c(C)[nH]c(C(=O)NC(C)c2ccccc2)c1C (configuration not stated)	-5.4	-13.5	37.8*	-3.0	-0.1	-11.4
OC(COc1ccc(Cl)c2ccccc12)CN1CCN(c2ccccn2)CC1 (configuration not stated)	-0.1	-7.5	.	-1.4	3.0	.
Cc1ccc2nc(C)c(C(=O)NN=C3CCN(C)CC3)n2c1	-3.2	-32.2	-11.5	1.8	-7.5	.
COC(=O)c1cc(Br)c(=O)n(Cc2cccnc2)c1	-12.2	-9.1	.	-0.1	-5.1	.
CC(=O)c1ccc(N2CCN(C(=O)Nc3ccc(F)cc3)CC2)cc1	-3.4	-11.5	4.5	-1.3	29.1	.
Cn1cc(CN2CCCC(C(=O)c3nccn3C)C2)c(-c2cccc(Cl)c2)n1 (configuration not stated)	3.4	2.5	6.5	0.4	5.3	.
c1ccc(CCNc2ncnc3ccccc23)cc1	-19.8	-31.3	44.4*	4.5	42.4	33.2*
Cc1c(Cl)cn2c(=O)cc(CN(C)Cc3nc4ccccc4c(=O)[nH]3)nc2c1Cl	-14.2	-7.6	34.3*	1.1	6.0	-14.5
COc1ccc(C(=O)NC(Nc2ccc(C)cc2)C(Cl)(Cl)Cl)cc1 (configuration not stated)	-19.7	-10.1	43.5*	-1.2	74.7*	58.3*
COc1ccc(CCNc2ncnc3sccc23)cc1OC	-13.4	-13.1	49.1*	0.8	33.0	23.2
CCC(C)(C)C1CCc2c(sc(N)c2C(N)=O)C1 (configuration not stated)	-11.1	0.6	38.1*	1.0	3.9	-2.6
O=C1S/C(=C/c2ccccc2)C(=O)N1CC(O)Cn1c2ccccc2c2ccccc21 (configuration not stated)	-9.1	-5.8	39.8*	-0.2	16.6	-18.3
COc1cc(C(C)=O)ccc1OCC(=O)c1cc(C)n(C2CC2)c1C	-21.0	-3.4	-6.0	0.4	0.3	.
CCCCCCC(=O)Nc1nc(C)c(-c2csc(Nc3cc(Cl)ccc3C)n2)s1	4.7	-13.2	.	-0.7	5.1	.
FC(F)(F)c1cccc(NC(=S)NC(c2ccccc2)c2ccccc2)c1	5.3	-12.6	44.9*	3.8	7.8	48.9*
CCCC(=O)NC(=S)Nc1ccc(S(=O)(=O)Nc2ccc(OCC)cc2)cc1	-11.8	-3.3	-3.9	0.1	-2.4	.
Cc1ccc(NC(=O)C(c2ccccc2)C2CCCC2)cc1 (configuration not stated)	-5.6	-4.3	59.8*	4.4	26.1	70.1*
O=C(CNc1n[nH]c(=O)[nH]c1=O)N/N=C/c1cccnc1	-6.4	-16.0	38.6*	0.3	-2.4	-11.7
CCCCn1c(NCCO)nc2ccccc21	-5.1	-15.2	.	3.9	-4.4	.
O=C1c2ccccc2C(=O)N1CCCCN1CCN(CCCCN2C(=O)c3ccccc3C2=O)CC1	-23.4	.	12.2	1.5	-2.3	.
Fc1cccc2sc(Nc3nnc(-c4ccco4)o3)nc12	-2.8	-14.0	-38.1	0.9	-3.0	.

Source: PubChem
